Inhibition data for three compounds are collected here from ChEMBL document CHEMBL1250448, “Inhibitor hijacking of Akt activation” (Nat Chem Biol, 2009).

The target in assay [1] is Tyrosine-protein kinase HCK (Homo sapiens) (UniProt P08631). Put plainly: Inhibition of HCK at 1 uM in presence of 10 uM ATP by Select Screen kinase assay relative to untreated control. In outline: (§1)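 Single-concentration profiling at 1 μM against a panel of 220 purified kinases, run as an outsourced SelectScreen kinase profiling service. Activity is expressed as percent inhibition.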

Assay [2] addresses Fibroblast growth factor receptor 2 (Homo sapiens) (UniProt P21802). Put plainly: Inhibition of FGFR2 at 1 uM in presence of 10 uM ATP by Select Screen kinase assay relative to untreated control. The method in brief:
as §1

Assay [3] deals with Macrophage colony-stimulating factor 1 receptor (Homo sapiens) (UniProt P07333). Put plainly: Inhibition of CSF1R at 1 uM in presence of 10 uM ATP by Select Screen kinase assay relative to untreated control. In outline: (§2)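 Single-point screen at 1 μM against a panel of 220 purified kinases, run by Invitrogen staff as a SelectScreen profiling service. Read-out is percent inhibition of kinase activity.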

The target of assay [4] is Fibroblast growth factor receptor 4 (Homo sapiens) (UniProt P22455). Put plainly: Inhibition of FGFR4 at 1 uM in presence of 10 uM ATP by Select Screen kinase assay relative to untreated control. In outline: as §1
The target of assay [5] is Proto-oncogene tyrosine-protein kinase Src (Homo sapiens) (UniProt P12931). Put plainly: Inhibition of SRC at 1 uM in presence of 10 uM ATP by Select Screen kinase assay relative to untreated control. In outline: (§3)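 Commercial SelectScreen profiling panel of 220 purified kinases. Each kinase was tested at a single inhibitor concentration of 1 μM, and activity was expressed as percent inhibition.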

In assay [6] the test system is Platelet-derived growth factor receptor alpha (Homo sapiens), P16234 [D842V]. Put plainly: Inhibition of PDGFRalpha D842V mutant at 1 uM in presence of 10 uM ATP by Select Screen kinase assay relative to untreated control. The method in brief: as §3
Assay [7] has as its target T1, Ephrin type-A receptor 8 (Homo sapiens) (UniProt P29322).
T1 sequence (whole entry): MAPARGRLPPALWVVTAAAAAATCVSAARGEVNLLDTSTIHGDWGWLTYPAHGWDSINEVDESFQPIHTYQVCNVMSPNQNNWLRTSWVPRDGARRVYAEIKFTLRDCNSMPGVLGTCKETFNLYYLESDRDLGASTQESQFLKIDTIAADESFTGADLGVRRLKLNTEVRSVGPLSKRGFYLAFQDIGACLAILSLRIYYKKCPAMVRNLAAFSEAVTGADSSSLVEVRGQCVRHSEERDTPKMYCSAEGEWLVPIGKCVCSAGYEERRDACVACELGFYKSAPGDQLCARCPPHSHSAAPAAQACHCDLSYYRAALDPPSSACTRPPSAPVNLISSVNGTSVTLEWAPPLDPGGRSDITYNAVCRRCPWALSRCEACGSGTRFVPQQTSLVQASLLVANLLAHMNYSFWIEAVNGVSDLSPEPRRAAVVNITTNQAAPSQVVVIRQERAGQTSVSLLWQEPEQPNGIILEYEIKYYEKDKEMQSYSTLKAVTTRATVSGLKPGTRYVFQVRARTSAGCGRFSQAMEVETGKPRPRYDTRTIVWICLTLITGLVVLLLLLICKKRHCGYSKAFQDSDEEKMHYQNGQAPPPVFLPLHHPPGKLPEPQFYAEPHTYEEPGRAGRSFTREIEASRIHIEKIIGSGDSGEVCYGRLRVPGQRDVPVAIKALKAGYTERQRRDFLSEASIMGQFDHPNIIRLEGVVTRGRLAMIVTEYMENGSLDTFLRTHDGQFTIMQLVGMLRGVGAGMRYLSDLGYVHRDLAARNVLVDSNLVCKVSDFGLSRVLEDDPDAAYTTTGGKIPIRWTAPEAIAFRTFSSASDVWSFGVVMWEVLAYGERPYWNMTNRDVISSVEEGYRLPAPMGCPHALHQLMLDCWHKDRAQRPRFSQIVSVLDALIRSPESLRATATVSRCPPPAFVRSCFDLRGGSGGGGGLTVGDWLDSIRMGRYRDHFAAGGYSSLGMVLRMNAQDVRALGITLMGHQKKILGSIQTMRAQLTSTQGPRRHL
Put plainly: Inhibition of EPHA8 at 1 uM in presence of 10 uM ATP by Select Screen kinase assay relative to untreated control. In outline: as §2

The target of assay [8] is T2, Interleukin-1 receptor-associated kinase 4 (Homo sapiens) (UniProt Q9NWZ3).
T2 sequence (whole entry): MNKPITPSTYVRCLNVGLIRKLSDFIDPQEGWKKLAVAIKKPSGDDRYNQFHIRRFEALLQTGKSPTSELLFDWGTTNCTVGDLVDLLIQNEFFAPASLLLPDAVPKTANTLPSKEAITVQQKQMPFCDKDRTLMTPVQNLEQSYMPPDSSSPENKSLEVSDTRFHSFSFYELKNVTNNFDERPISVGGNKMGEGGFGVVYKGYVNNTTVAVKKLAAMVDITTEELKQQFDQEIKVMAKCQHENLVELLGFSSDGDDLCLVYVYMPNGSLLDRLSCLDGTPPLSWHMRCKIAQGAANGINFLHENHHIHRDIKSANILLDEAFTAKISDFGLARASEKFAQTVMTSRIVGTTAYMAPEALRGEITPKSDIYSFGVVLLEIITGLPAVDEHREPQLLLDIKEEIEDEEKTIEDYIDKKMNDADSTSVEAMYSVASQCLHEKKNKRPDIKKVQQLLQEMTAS
Put plainly: Inhibition of IRAK4 at 1 uM in presence of 10 uM ATP by Select Screen kinase assay relative to untreated control. The method in brief:
as §1

For assay [9], the target named is Mitogen-activated protein kinase kinase kinase 8 (Homo sapiens) (UniProt P41279). Put plainly: Inhibition of MAP3K8 at 1 uM in presence of 100 uM ATP by Select Screen kinase assay relative to untreated control. The method in brief: as §1
Assay [10] addresses Mitogen-activated protein kinase 14 (Homo sapiens) (UniProt Q16539). Put plainly: Inhibition of MAPK14 at 1 uM in presence of 100 uM ATP by Select Screen kinase assay relative to untreated control. The method in brief:
as §1

Assay [11] has as its target SRSF protein kinase 1 (Homo sapiens) (UniProt Q96SB4). Put plainly: Inhibition of SRPK1 at 1 uM in presence of 100 uM ATP by Select Screen kinase assay relative to untreated control. In outline: as §3

The structures appear in SMILES notation.

Chain of Platelet-derived growth factor receptor alpha (Homo sapiens), P16234 [D842V] (P16234 whole entry D842V): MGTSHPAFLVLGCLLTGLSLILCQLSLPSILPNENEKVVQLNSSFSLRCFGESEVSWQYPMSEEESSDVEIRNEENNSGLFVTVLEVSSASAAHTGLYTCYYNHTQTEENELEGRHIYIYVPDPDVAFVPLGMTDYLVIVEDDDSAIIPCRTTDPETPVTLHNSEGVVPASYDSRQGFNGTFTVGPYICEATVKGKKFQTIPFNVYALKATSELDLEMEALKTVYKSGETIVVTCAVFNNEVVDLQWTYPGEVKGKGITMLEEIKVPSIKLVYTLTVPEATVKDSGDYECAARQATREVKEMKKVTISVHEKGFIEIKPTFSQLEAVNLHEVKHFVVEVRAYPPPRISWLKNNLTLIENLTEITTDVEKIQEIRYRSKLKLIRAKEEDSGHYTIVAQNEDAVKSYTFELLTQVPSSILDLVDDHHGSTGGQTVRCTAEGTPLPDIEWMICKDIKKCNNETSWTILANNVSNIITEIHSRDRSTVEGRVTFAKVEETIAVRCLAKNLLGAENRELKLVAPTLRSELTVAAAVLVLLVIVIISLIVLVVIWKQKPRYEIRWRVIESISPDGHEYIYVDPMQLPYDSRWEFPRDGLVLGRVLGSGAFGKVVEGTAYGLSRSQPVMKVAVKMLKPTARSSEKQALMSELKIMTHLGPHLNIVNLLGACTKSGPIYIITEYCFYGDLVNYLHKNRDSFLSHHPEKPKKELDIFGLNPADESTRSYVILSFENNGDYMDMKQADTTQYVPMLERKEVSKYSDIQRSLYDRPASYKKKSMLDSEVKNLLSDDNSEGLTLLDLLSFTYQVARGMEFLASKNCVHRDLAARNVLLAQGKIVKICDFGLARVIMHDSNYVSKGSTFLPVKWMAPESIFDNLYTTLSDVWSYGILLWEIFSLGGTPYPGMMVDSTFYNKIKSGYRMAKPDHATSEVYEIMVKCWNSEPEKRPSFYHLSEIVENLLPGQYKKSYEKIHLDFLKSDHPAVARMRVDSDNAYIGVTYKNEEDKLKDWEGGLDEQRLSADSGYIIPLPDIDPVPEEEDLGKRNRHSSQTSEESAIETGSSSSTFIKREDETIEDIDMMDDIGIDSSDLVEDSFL
Chain of Macrophage colony-stimulating factor 1 receptor (Homo sapiens) (P07333 whole entry): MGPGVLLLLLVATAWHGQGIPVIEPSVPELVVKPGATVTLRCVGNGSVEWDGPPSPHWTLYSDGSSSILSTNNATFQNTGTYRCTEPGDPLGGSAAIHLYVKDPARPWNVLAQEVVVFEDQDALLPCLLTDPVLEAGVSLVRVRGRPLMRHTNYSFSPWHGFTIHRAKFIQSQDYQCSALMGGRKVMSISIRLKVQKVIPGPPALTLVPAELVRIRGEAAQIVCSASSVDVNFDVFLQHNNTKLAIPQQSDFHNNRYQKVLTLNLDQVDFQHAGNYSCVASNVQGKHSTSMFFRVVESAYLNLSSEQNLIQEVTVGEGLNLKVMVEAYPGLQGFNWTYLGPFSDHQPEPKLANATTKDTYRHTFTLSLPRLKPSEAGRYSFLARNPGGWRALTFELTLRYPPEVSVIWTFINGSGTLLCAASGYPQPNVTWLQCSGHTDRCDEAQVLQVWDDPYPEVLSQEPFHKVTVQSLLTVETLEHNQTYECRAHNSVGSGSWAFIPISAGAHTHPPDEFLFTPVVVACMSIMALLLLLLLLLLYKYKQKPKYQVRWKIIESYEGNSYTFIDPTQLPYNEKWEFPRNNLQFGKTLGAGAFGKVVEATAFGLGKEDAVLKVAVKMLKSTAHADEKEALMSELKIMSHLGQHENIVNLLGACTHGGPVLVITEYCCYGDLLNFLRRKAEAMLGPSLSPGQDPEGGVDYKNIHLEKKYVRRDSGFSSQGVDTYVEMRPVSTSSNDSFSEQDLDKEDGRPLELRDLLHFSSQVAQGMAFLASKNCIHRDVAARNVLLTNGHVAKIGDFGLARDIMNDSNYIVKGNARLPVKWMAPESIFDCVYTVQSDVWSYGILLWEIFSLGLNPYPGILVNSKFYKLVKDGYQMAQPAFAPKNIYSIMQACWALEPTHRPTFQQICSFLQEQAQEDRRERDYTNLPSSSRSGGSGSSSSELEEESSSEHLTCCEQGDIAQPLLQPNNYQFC
Chain of SRSF protein kinase 1 (Homo sapiens) (Q96SB4 whole entry): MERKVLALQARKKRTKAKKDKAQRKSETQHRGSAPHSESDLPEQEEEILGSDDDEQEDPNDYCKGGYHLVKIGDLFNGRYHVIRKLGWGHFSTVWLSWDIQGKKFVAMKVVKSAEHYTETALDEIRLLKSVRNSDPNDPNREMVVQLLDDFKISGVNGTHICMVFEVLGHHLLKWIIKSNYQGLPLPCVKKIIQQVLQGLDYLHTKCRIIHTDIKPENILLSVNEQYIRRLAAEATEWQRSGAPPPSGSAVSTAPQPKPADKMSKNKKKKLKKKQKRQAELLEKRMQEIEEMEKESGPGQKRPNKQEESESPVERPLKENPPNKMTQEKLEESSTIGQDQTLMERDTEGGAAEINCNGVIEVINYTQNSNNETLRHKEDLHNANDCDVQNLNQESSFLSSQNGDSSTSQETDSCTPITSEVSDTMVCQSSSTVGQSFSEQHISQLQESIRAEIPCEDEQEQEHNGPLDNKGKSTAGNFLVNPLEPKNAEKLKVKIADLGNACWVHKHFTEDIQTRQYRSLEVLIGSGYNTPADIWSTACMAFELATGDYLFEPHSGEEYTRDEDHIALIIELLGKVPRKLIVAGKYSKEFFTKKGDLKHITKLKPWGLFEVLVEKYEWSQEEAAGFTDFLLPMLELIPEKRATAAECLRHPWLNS
Chain of Fibroblast growth factor receptor 2 (Homo sapiens) (P21802 22-821 limits assumed): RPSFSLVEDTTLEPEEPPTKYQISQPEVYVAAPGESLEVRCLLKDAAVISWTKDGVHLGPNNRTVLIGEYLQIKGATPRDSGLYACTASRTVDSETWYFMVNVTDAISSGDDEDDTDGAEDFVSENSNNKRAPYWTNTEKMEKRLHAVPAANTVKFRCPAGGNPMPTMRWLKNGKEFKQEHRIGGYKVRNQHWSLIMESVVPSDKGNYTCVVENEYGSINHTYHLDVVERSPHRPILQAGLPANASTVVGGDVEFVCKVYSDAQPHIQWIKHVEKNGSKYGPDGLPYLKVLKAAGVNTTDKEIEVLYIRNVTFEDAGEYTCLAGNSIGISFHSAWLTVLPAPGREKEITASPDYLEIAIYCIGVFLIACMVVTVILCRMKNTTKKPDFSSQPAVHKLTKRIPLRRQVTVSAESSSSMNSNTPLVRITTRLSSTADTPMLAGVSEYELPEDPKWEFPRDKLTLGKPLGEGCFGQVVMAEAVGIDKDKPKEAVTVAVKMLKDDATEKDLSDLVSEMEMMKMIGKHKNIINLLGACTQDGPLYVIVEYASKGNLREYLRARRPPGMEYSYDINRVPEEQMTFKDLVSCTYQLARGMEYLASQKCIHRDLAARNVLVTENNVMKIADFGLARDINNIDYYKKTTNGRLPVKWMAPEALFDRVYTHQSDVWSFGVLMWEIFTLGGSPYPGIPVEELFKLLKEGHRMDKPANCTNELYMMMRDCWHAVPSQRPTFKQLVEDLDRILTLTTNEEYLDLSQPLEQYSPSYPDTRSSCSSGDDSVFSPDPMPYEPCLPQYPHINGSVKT
Chain of Proto-oncogene tyrosine-protein kinase Src (Homo sapiens) (P12931 2-536 limits assumed): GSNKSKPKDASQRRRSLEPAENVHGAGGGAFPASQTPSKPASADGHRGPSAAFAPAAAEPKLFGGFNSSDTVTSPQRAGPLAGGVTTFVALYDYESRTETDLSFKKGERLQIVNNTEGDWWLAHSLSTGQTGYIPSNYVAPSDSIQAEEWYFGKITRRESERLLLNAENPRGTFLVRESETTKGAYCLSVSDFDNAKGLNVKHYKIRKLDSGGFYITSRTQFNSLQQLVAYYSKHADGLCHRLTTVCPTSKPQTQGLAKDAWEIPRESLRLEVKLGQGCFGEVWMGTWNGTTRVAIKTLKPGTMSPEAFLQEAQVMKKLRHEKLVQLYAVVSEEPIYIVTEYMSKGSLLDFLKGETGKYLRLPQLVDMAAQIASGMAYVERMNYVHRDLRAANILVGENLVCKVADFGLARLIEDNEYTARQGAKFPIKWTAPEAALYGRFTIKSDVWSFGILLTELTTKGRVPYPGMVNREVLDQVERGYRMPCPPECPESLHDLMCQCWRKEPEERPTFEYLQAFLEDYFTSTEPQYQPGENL
Chain of Mitogen-activated protein kinase kinase kinase 8 (Homo sapiens) (P41279 whole entry): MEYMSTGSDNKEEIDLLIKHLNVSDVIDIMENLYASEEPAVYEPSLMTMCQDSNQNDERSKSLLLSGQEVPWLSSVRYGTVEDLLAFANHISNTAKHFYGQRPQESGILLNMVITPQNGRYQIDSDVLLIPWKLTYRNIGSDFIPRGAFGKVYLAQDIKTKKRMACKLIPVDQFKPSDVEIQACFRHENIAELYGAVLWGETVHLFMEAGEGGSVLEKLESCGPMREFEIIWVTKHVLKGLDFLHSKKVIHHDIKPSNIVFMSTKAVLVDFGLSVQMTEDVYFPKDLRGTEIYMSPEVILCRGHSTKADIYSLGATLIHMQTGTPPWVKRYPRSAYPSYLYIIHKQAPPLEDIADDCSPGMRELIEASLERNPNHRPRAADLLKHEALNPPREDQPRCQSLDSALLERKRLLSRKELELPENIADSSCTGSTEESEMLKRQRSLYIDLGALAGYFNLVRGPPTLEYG
Chain of Mitogen-activated protein kinase 14 (Homo sapiens) (Q16539 whole entry): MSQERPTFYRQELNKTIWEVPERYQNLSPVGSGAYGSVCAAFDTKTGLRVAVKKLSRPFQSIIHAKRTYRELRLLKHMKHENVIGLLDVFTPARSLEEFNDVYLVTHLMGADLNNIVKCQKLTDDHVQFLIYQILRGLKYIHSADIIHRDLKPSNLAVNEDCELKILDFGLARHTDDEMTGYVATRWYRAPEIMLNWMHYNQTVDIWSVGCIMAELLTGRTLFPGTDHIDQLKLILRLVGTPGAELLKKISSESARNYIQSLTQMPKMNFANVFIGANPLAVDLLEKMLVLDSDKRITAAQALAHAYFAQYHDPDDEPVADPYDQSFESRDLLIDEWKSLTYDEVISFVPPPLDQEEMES

Take `O=C(NCCCNc1nc(Nc2cccc(NC(=O)N3CCCC3)c2)ncc1I)c1cccs1`: the inhibition came to 9% in assay [1]; 51% in [2]; 44% in assay [3]; 29% in assay [4]; 27% in assay [5]; 106% in assay [6]. The inhibition stood at 16% in assay [7]; 49% in assay [8]; 54% in [9]; 16% in assay [10]; 12% in assay [11].
On to `COc1ccccc1N1CCN(c2ncnc3[nH]nc(Br)c23)CC1`, for which the inhibition came to 15% in assay [1]; 12% in assay [2]; 26% in assay [3]; 15% in assay [4]; 10% in assay [5]; 2% in assay [6]. Further, the inhibition in [7] was 16%; in assay [8] it was 9%; in [9], 17%; in assay [10], 17%; in [11], 12%.
Take `Cc1n[nH]c2ccc(-c3cncc(OC[C@@H](N)Cc4c[nH]c5ccccc45)c3)cc12`: the inhibition in assay [1] is 8%; in [2], 3%; in assay [3], 5%; in assay [4], -2%; in assay [5], 11%; in assay [6], 11%. In addition, the inhibition in assay [7] amounted to 3%; in assay [8] it was 53%; in [9] it was 50%; in assay [10] it was 3%; in assay [11] it was 27%.

What is called inhibition is the drop in the measured response relative to a control, in per cent.
